# Screens (PubChem)
# PP5 inh: PP5 (human) phosphatase inhibition; P53041; purified PP5c, OMFP substrate fluorescence; inhibition, % at 6.7 µM; actives 0.18% (n = 320,000); AID 1987;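 active = inhibition above the campaign's mean inhibition across all tested compounds plus 3 SD, cut at about 9.5% in these data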;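 also: 0% = DMSO only and 100% = 100 µM cantharidin control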
# HCV core dimer: HCV core protein dimerization inhibition; TR-FRET GST/Flag-core106 dimerization, 1536-well; inhibition, % at 5 µM; actives 0.33% (n = 300,000);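 active = inhibition above the mean of all tested compounds plus 3 SD, set per screening campaign, cut at about 45% in these data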
#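 assay system = GST-tagged and Flag-tagged HCV core protein residues 1-106 | controls = unlabelled core106 and no-GST-core106 wells | incubation = compound-protein-antibody incubation 4 h at 22.5 °C | probe or stimulus = Eu donor and XL665 acceptor anti-tag antibodies | read-out = % inhibition based on acceptor/donor emission ratio | signal = TR-FRET 671 and 617 nm emission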
# PP1 inh: blocks human PP1-alpha phosphatase, a PP5 counter-screen; P62136; purified PP1alpha, OMFP fluorescence; inhibition, % at 6.7 µM; actives 0.9% (n = 320,000);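 active = inhibition above the mean inhibition of all tested compounds plus 3 SD, computed separately for each screening campaign, cut at about 15% in these data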
# Target sequence (P62136 whole entry, looked up): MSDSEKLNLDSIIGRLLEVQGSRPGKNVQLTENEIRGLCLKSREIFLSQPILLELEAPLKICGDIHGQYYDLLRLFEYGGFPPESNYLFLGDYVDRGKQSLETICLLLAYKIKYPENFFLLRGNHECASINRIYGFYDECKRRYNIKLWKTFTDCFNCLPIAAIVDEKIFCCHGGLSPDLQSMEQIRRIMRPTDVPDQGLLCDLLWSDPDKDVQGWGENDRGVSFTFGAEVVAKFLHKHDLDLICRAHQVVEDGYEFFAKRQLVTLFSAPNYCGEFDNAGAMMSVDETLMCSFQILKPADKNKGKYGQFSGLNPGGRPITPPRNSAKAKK
# ZTA counter: counter-screen for EBNA-1 inhibitors: inhibitors of Epstein-Barr virus ZTA; ZTA-DNA binding, fluorescence polarization; AID 2234; inhibition, % at 11 µM; actives 0.15% (n = 320,000); in the data active = inhibition above about 33%
# Target sequence (P03206 whole entry, looked up): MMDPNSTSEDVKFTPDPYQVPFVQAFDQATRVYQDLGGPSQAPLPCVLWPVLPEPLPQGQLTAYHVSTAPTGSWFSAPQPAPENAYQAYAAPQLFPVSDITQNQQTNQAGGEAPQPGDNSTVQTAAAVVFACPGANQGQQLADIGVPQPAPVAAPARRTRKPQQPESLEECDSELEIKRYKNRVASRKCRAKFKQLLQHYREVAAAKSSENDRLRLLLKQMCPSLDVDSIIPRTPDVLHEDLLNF
# EBNA-1 inhibitor: blocks EBNA-1 binding to DNA. EBNA-1 DNA binding, fluorescence polarization. inhibition, % at 14.8 µM. actives 0.34% (n = 300,000). AID 1950; in the data active = inhibition above about 28%
# EBNA-1 inh conf: EBNA-1 (EBV) inhibition, confirmation. inhibition, % at 14.8 µM. AID 2292. shares compounds with EBNA-1 inhibitor. actives 35% (n = 830). Recombinant EBNA-1 DBD, Cy5-DNA fluorescence polarization;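 active = mean inhibition across replicates above a set limit taken from the earlier primary screen, cut at about 28% in these data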;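 also: plate controls were EBNA-1 protein with DMSO for no effect and wells lacking EBNA-1 for full effect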
# ZTA counter trip: ZTA (EBV) inhibition, triplicate counter-screen. 830 tested, under 10 active. shares compounds with EBNA-1 inhibitor. AID 2328. inhibition, % at 11.1 µM. Zta-ZRE DNA binding, Cy5 fluorescence polarization;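 active = mean inhibition over triplicates above a set limit taken from the primary EBNA-1 screen, cut at about 37% in these data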;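 also: purified full length Zta protein with Cy5 labeled ZRE DNA probe; 0% = Zta with DMSO and 100% = wells lacking Zta protein; inhibitors lower polarization by freeing the labeled DNA probe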
# * = called active by the depositor; x = not tested or not shown. Sampled rows, rich in hits. Any-hit rate of the full collection: about 1.7%.
SMILES,PP5 inh,HCV core dimer,PP1 inh,ZTA counter,EBNA-1 inhibitor,EBNA-1 inh conf,ZTA counter trip
Cc1cc(C)n(-c2ccc(Cl)c(C(=O)OCC(N)=O)n2)n1,0,-1,-5,10,36*,12,7
O=C(Cc1cccc2ccccc12)Nc1ccc(-c2cc3ccccc3oc2=O)cc1,0,7,17*,5,29*,22,7
CC(=O)Nc1ccc(NC(=O)Cc2sc(-c3cccnc3)nc2-c2ccc(C)cc2)cc1,0,8,-4,4,54*,52*,7
O=c1c2cc(N3CCOCC3)ccc2[nH]c(=S)n1Cc1cccc(Cl)c1,3,11,-4,1,30*,7,7
COc1ccc(OC)c(NC(=O)c2[nH]c(C)c(C(C)=O)c2C)c1,2,3,2,-13,5,x,x
O=C1c2ccccc2C(=O)N1CCCCN(C(=O)c1cc2ccccc2oc1=O)c1ccc(Cl)cc1,2,12,3,1,37*,0,19
COc1cc(NC(=O)c2ccc(C)c([N+](=O)[O-])c2)ccc1NC(=O)c1ccco1,1,2,-2,-12,51*,14,-6
COC(=O)c1ccc(NC(=O)Cn2nc(-c3ccncc3)nc2SCC(=O)Nc2nccs2)cc1,3,-2,-2,-17,52*,35*,-14
Cc1ccc(NS(=O)(=O)c2ccc(C)c(C(=O)NCC(c3ccccc3)N(C)C)c2)cc1 (stereo not given),1,x,1,-5,x,x,x
Cn1c(CSc2nc3ccccc3s2)nnc1SCC(=O)NCCCN1CCOCC1,-1,-6,-1,-23,1,x,x
CCOc1ccc(/C=N/NC(=O)c2nnn(-c3nonc3N)c2-c2ccc(OCC)cc2)cc1,5,20,6,-8,35*,1,-1
COc1cc2c(cc1OC)C(C)N(C(=O)Nc1ccc(F)cc1)CC2 (stereo not given),1,1,-3,-3,-7,x,x
O=C(Nc1cccc(NC(=O)c2cccs2)c1)c1ccc(Br)cc1,0,3,11,13,70*,75*,9
Nc1c(C(=O)Nc2ccc3c(c2)OCCO3)nnn1Cc1cccc(Cl)c1,0,2,0,12,54*,108*,4
Cc1cc(C(F)(F)F)c(C#N)c(SCC(=O)Nc2nc3ccccc3s2)n1,-1,14,-1,6,-13,x,x
COc1ccc(-c2cc(C)nc(SCc3cccc(C(=O)O)c3)n2)cc1,2,9,-1,0,1,x,x
Cc1cccc(NC(=O)N2CCN(Cc3ccc4c(c3)OCO4)CC2)c1C,1,2,-3,15,13,x,x
COc1ccc(NC(=O)c2ccc3c(c2)CCN3S(=O)(=O)c2ccccc2)c(OC)c1,1,18,1,-1,28*,15,5
COc1ccc(C(=O)c2sc3nc(-c4ccc(OC)cc4)ccc3c2N)cc1,1,-30,1,-10,2,x,x
COCCCNC(=O)c1c(N)n(-c2ccccc2)c2nc3ccccc3nc12,4,-4,2,-5,-3,x,x
CCOC(=O)c1cnc(SCc2cccc3ccccc23)nc1N,3,-3,2,0,105*,6,14
CC1(c2ccccc2)NC(=O)N(CCN2C(=O)c3ccccc3C2=O)C1=O (stereo not given),0,-5,-1,0,59*,1,-1
Cc1ccc(-n2cccc2/C=C2/C(=N)N3C(=NC2=O)SN=C3S(C)(=O)=O)cc1Cl,7,39,7,15,32*,15,6
COc1ccc(N2CC(O)=C(c3nc4ccccc4s3)C2=N)cc1,-2,3,0,-9,53*,77*,7
Cc1ccc(C(=O)Nc2cccc(C(F)(F)F)c2)cc1NC(=O)c1csc(-c2ccncc2)n1,4,4,15,-4,5,x,x
SMILES,PP5 inh,HCV core dimer,PP1 inh,ZTA counter,EBNA-1 inhibitor,EBNA-1 inh conf,ZTA counter trip
CC(C)CCNC(=S)Nc1ccc([N+](=O)[O-])cc1,3,-4,1,15,4,x,x
CN(C)c1ccc(N=Cc2nc(-c3ccccc3)oc2O)cc1,3,-52,1,4,3,x,x
N#C/C(=C\c1ccc(F)cc1)C(=O)Nc1ccccn1,2,0,-1,6,0,x,x
Cc1onc(-c2ccccc2)c1C(=O)NNC(=S)NC(=O)c1ccc(Br)cc1,0,1,6,13,-8,x,x
CCOC(=O)COc1cccc2c(=O)n(CC(=O)N3CCc4ccccc43)ccc12,4,-1,3,9,36*,17,1
Cc1cc(NC(=O)CSc2nc(-c3ccc(F)cc3)cs2)no1,1,2,1,-3,44*,13,4
Cc1c(Cl)ccc2c1NC(=O)[C@]21[C@@H]2C(=O)N(Cc3ccccc3)C(=O)[C@@H]2[C@@H]2CCCN21,2,34,6,-14,16,x,x
Cc1ccc2c(c1)C1C=CCC1C(C(=O)NCCCN1CCOCC1)N2 (stereo not given),-5,-11,-12,-3,-7,x,x
O=C1COc2ccc(C(=O)COC(=O)c3cc(S(=O)(=O)NCc4ccccc4)ccc3O)cc2N1,-1,6,2,6,31*,5,-4
CCN(Cc1ccccc1)S(=O)(=O)c1ccc(C(=O)N(CCCN(C)C)c2nc3cc4c(cc3s2)OCO4)cc1,2,-12,9,19,1,x,x
COc1ccc(C(=O)Nc2nc3ccccc3s2)c(OC)c1,1,2,4,-3,-3,x,x
CCOc1ccc(/C=C(\C)C(=O)c2c(C)cc(C)[nH]c2=O)cc1,0,-3,0,-5,13,x,x
Cc1ccc(C(=O)NCC(=O)NCCCc2ccccc2)cc1,1,-5,-1,-3,-11,x,x
CCOc1ccc2nc(SC3CC(=O)N(c4cccc(OC)c4)C3=O)sc2c1 (stereo not given),6,-2,2,-7,5,x,x
CCOc1ccc(-c2c(C(=O)N/N=C/c3ccoc3)nnn2-c2nonc2N)cc1,2,7,1,-12,-2,x,x
Cc1ccc(C(=O)CSc2nnc(-c3c[nH]c4ccccc34)o2)cc1,2,1,4,-1,29*,-8,-1
CC(=O)c1cc(C)ccc1OC(=O)c1cccc2nc(C)oc12,-4,4,-1,-1,81*,-4,-7
CC1CCN(S(=O)(=O)c2ccc(-c3nnc(SCc4cccnc4)o3)cc2)CC1,-3,4,-4,7,44*,21,-7
COc1ccc(NC(=O)c2cc(-c3cccnc3)nc3c(C)c(C)ccc23)c(OC)c1,3,3,-8,8,33*,24,-6
COC(=O)c1cn(NC(=O)Cc2ccc(Cl)cc2)c(=O)c2ccccc12,0,4,-1,10,7,x,x
COc1ccc(C2=Nn3c(nnc3-c3ccccc3)SC2)cc1OC,4,5,-1,-4,-7,x,x
